For one assay, the system named is P. falciparum NF54. The assay is classed as cell-based. As to conditions: Plasmodium falciparum, NF54, read-out: IC50 P. falciparum proliferation. In short, it runs like this:
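Asynchronous asexual P. falciparum NF54 cultures grown by a standard protocol. Proliferation IC50 determined with DHA as positive and DMSO as negative control. Values are mean IC50 ± SD of at least two independent experiments run in triplicate.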

For assay [1], the system named is P. falciparum NF54 synchronized asexual parasites. In words: Stage-specificity during the asexual cell cycle. The assay is classed as cell-based, Plasmodium falciparum. As to conditions: 6 h; data not shown. In outline: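 NF54 synchronized to 0–3 hpi by gelatin flotation, then 5% D-sorbitol 3 h later. Plated at 2% hematocrit, 0.5% starting parasitemia. 6 h exposure at 1×, 3× or 10× IC50 starting at 0, 6, 12, 18, 24, 30, 36 or 42 hpi, then cells washed in RPMI and recultured. Giemsa-smear parasitemia at 72 h post-synchronization; survival relative to DMSO. Three independent experiments, one well each; unpaired t test versus DMSO.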

We go through 2 molecules from article PMC6978834 (ACS Central Science, 2019).

Regarding `C[C@H]1[C@@H](O)O[C@@H]2O[C@@]3(C)CC[C@H]4[C@H](C)CC[C@@H]1[C@@]24OO3` [dihydroartemisinin (DHA), dihydroartemisinin], the IC50 in the assay on P. falciparum NF54 is 5 ± 1 nM.

For the molecule `Clc1ccc2c(N3CCN(CCCN4CCN(c5ccnc6cc(Cl)ccc56)CC4)CC3)ccnc2c1` [piperaquine], the “activity on the ring stages” value in assay [1] is “not active”.
